# Legend:
# [1] = target: T1, Urokinase-type plasminogen activator (Homo sapiens, UniProt P00749)
# [2] = target: T2, Tissue-type plasminogen activator (Homo sapiens, UniProt P00750); experiment: Inhibition of human tPA
# How it was run: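 Human one-chain tPA 0.4 µg/mL (final) with 0.1 mg/mL tPA stimulator, preincubated 15 min at 37 °C with inhibitor in 75 mM Tris pH 8.1, 50 mM NaCl. Then 0.4 mM S-2288 (H-D-Ile-Pro-Arg-pNA) added, 60 min at 37 °C. A405 read after preincubation and after substrate incubation, background subtracted. IC50 from % inhibition vs concentration. Ki = IC50/(1+[S]/Km), Km 250 µM.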
# Target sequence in this assay (P00750 whole entry): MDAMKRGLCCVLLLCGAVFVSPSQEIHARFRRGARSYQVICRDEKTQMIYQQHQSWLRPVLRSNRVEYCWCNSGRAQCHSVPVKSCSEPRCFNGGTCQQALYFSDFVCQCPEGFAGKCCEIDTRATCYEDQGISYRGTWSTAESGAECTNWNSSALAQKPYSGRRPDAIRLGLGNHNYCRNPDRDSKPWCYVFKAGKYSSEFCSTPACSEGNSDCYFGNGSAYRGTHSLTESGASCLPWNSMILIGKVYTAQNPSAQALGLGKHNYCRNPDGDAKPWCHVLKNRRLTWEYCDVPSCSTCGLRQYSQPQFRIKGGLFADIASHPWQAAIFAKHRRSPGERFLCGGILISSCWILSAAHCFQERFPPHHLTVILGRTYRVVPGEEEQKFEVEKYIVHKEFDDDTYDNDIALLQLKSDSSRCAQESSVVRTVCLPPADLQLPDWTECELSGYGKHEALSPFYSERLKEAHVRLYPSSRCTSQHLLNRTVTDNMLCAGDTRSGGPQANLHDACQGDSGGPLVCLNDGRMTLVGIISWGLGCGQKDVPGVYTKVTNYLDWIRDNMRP
# Plasminogen [3] = target: T3, Plasminogen (Homo sapiens, UniProt P00747); experiment: Inhibition of human plasmin
# T3 sequence (P00747 97-580 limits assumed): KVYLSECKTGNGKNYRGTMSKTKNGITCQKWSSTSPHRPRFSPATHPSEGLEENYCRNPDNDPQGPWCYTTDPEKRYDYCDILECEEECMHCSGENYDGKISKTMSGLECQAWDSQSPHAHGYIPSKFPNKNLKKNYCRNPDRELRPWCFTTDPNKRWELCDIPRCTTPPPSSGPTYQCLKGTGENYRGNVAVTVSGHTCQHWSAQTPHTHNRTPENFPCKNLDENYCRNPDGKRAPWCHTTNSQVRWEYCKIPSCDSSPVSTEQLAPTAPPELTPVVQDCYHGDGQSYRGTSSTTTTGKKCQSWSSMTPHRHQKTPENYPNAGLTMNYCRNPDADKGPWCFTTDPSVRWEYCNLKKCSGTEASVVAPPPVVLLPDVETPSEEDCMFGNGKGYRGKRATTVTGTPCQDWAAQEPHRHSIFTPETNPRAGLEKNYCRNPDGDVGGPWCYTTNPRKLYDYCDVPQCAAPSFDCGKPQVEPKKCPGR
# T3 sequence (P00747 581-810 limits assumed): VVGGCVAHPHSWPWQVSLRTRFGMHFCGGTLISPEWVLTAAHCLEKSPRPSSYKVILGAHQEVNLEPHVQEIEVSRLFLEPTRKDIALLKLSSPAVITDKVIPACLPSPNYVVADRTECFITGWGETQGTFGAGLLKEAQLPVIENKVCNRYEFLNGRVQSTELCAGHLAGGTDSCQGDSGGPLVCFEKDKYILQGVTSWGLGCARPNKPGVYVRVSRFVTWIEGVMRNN
# How it was run: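 Human plasmin 0.7 µg/mL with 0.2 mM Chromozym-PL and varied inhibitor in Tris pH 8.1/NaCl buffer. Preincubated 15 min at 37 °C, then 30 min at 37 °C with substrate. A405 background-subtracted, % inhibition plotted for IC50.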
# [4] = Solubility in phosphate buffered saline at pH 6.5; type: physicochemical
# How it was run: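 Solubility measured in phosphate-buffered saline, pH 6.5.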
# [5] = Dissociation constant, pKa of the compound; type: physicochemical
# [6] = Drug level in dermis of pig excisional wound model; type: ADME, tissue-based, Sus scrofa; conditions: in vivo, read-out: Activity
# How it was run: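 Pig full-thickness wounds dosed topically once daily for 10 days with 1 mL of 10 mg/mL compound suspended in hydrogel (glycerol/water/F127/CMC). Animals killed on day 11. Wounds excised and dermal compound concentration determined.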
# Coagulation factor IX [7] = target: T4, Coagulation factor IX (Homo sapiens, UniProt P00740); experiment: Inhibition of factor 9a at 12.5 uM
# T4 sequence (P00740 47-191 limits assumed): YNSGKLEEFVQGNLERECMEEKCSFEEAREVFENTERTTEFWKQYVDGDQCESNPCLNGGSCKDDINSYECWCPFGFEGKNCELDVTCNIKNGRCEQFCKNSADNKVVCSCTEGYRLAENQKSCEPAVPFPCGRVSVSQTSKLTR
# T4 sequence (P00740 227-461 limits assumed): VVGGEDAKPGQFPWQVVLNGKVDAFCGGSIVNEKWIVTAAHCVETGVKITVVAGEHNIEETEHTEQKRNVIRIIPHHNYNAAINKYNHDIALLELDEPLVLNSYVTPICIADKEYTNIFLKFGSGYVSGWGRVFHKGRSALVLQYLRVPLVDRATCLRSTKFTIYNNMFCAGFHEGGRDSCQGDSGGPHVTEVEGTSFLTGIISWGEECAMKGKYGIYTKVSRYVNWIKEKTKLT
# How it was run: (§1)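 Human coagulation enzyme tested in a chromogenic enzyme assay. Percent inhibition was read at a single inhibitor concentration.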
# [8] = Lipophilicity, log D at pH7.4; type: physicochemical; conditions: buffer, pH 7.4
# [9] = target: Coagulation factor X (Homo sapiens) (UniProt P00742); experiment: Inhibition of factor 10a at 10 uM
# Chain of Coagulation factor X (Homo sapiens) (P00742 41-179 limits assumed): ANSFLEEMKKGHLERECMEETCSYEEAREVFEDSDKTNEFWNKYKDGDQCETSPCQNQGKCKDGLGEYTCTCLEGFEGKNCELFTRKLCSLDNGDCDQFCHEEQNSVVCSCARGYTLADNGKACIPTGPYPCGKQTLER
# Chain of Coagulation factor X (Homo sapiens) (P00742 235-488 limits assumed): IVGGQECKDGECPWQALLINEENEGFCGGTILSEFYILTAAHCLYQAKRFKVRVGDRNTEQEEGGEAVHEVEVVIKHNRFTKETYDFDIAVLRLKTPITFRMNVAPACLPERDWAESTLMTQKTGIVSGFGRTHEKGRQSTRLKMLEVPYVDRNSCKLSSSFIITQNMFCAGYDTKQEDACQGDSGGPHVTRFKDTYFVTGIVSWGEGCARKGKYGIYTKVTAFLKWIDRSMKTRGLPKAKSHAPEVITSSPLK
# How it was run: as §1
# [10] = target: T2, Tissue-type plasminogen activator; experiment: Inhibition of human tPA at 100 uM
# How it was run: (§2)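 Human one-chain tPA (0.4 µg/mL final) with 0.1 mg/mL tPA stimulator, preincubated with inhibitor for 15 min at 37 °C in 75 mM Tris pH 8.1, 50 mM NaCl. Then incubated with 0.4 mM S-2288 substrate for 60 min at 37 °C. Absorbance read at 405 nm, background subtracted, and percent inhibition calculated.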
# Target sequence in this assay (P00750 36-562 limits assumed): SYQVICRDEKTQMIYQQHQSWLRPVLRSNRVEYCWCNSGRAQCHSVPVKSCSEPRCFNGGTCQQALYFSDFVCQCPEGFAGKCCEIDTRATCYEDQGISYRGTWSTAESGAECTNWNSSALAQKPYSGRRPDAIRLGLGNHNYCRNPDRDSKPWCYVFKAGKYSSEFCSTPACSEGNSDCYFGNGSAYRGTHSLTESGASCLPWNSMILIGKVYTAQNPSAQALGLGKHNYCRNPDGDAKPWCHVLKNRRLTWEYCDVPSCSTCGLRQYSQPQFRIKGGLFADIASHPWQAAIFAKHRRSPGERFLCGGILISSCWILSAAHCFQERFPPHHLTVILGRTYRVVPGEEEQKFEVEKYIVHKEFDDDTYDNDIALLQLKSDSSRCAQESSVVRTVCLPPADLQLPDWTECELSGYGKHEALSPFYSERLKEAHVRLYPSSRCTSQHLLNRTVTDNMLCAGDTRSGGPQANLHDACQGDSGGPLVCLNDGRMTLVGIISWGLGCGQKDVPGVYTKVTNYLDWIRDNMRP
# [11] = target: T2, Tissue-type plasminogen activator; experiment: Inhibition of human tPA at 30 uM
# How it was run: as §2
# Target sequence in this assay (P00750 36-562 limits assumed): as above
# Plasminogen [12] = target: T3, Plasminogen; experiment: Inhibition of human plasmin at 100 uM
# How it was run: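 Human plasmin (0.7 µg/mL) preincubated with inhibitor for 15 min at 37 °C in 75 mM Tris pH 8.1, 50 mM NaCl. Then incubated with 0.2 mM Chromozym-PL for 30 min at 37 °C. Absorbance read at 405 nm, background at time zero subtracted, and percent inhibition calculated.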
# [13] = target: T5, Coagulation factor VII (Homo sapiens) (UniProt P08709); experiment: Inhibition of factor 7a at 10 uM
# T5 sequence (whole entry): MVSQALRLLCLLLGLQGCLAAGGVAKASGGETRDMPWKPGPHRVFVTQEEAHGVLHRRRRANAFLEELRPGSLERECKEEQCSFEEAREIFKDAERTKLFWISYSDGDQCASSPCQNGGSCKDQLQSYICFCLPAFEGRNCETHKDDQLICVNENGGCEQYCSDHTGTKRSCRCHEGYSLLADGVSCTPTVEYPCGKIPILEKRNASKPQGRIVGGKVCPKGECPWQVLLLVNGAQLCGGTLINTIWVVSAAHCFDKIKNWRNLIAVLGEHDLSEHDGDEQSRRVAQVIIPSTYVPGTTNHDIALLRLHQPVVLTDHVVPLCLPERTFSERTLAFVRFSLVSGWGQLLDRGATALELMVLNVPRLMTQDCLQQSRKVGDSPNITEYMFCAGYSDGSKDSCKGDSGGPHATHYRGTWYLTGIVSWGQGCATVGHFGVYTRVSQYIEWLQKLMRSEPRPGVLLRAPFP
# How it was run: (§3)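 Chromogenic enzyme assays against coagulation proteases: bovine thrombin, human factors VIIa and IXa.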
# [14] = target: T1, Urokinase-type plasminogen activator; experiment: Inhibition of human uPA in human wound fluid
# Prothrombin (Bos taurus) = Prothrombin (Bos taurus) (UniProt P00735); experiment: Inhibition of bovine thrombin at 10 uM
# How it was run: as §3
# Homo sapiens [15] = species: Homo sapiens; experiment: Protein binding in human plasma; conditions: read-out: PPB (converted)
# Coagulation factor IX [16] = target: T4, Coagulation factor IX; experiment: Inhibition of factor 9a
# How it was run: as §3
# Homo sapiens [17] = species: Homo sapiens; experiment: Solubility in human plasma
# [18] = target: T1, Urokinase-type plasminogen activator; experiment: Inhibition of uPA in pig granulation tissue homogenate
structure (smiles),measurement,setting,value
NC(N)=Nc1ncc(Cl)c2ccc(S(=O)(=O)N3CC(C(=O)O)C3)cc12,Ki,[1],0.33 µM
NC(N)=Nc1ncc(Cl)c2ccc(S(=O)(=O)NC3(C(=O)O)CCCC3)cc12,Ki,[2],38 µM
same,Ki,Plasminogen [3],14 µM
same,Ki,[1],0.0058 µM
CC(C)(NS(=O)(=O)c1ccc2c(Cl)cnc(N=C(N)N)c2c1)C(=O)O,Ki,[2],40 µM
same,Ki,Plasminogen [3],27 µM
same,solubility,[4],2.3 µg/mL
same,pKa,[5],3.4
same,concentration,[6],41.8 µM
same,inhibition,Coagulation factor IX [7],13%
same,logD,[8],0
same,inhibition,[9],0%
CN1CCN(C(=O)C2(NS(=O)(=O)c3ccc4c(Cl)cnc(N=C(N)N)c4c3)CCCC2)CC1,Ki,[2],34.7 µM
same,Ki,Plasminogen [3],65 µM
same,Ki,[1],0.0014 µM
NC(N)=Nc1ncc(Cl)c2ccc(S(=O)(=O)NC3(C(=O)N4CCOCC4)CCCC3)cc12,Ki,[2],34.4 µM
same,Ki,Plasminogen [3],> 30 µM
same,Ki,[1],0.0016 µM
NC(N)=Nc1ncc(Cl)c2ccc(S(=O)(=O)Nc3cccc(C(=O)O)c3)cc12,Ki,[2],> 100 µM
same,Ki,Plasminogen [3],9.8 µM
same,Ki,[1],0.059 µM
NC(N)=Nc1ncc(Cl)c2ccc(S(=O)(=O)N3CCC[C@@H]3C(=O)O)cc12,Ki,[2],> 100 µM
same,inhibition,[10],< 50%
same,Ki,Plasminogen [3],> 100 µM
same,Ki,[1],0.0099 µM
CN(C)CCN(C1(C(=O)O)CCCC1)S(=O)(=O)c1ccc2c(Cl)cnc(N=C(N)N)c2c1,Ki,[2],23 µM
same,Ki,Plasminogen [3],32 µM
CC(C)(CNS(=O)(=O)c1ccc2c(Cl)cnc(N=C(N)N)c2c1)C(=O)O,Ki,[1],0.043 µM
NC(N)=Nc1ncc(Cl)c2ccc(S(=O)(=O)NC3CCCC3)cc12,inhibition,[11],< 50%
same,Ki,[2],> 30 µM
same,Ki,Plasminogen [3],> 100 µM
same,Ki,[1],0.071 µM
NC(N)=Nc1ncc(Cl)c2ccc(S(=O)(=O)N(CC(=O)O)CC3CCCC3)cc12,Ki,[2],> 100 µM
same,Ki,Plasminogen [3],23 µM
same,Ki,[1],0.031 µM
CN(C)CCNC(=O)C1(NS(=O)(=O)c2ccc3c(Cl)cnc(N=C(N)N)c3c2)CCCC1,Ki,Plasminogen [3],> 100 µM
same,Ki,[1],0.03 µM
C[C@@H](C(=O)O)N(Cc1ccccc1)S(=O)(=O)c1ccc2c(Cl)cnc(N=C(N)N)c2c1,Ki,[2],> 100 µM
same,Ki,[1],0.027 µM
CCOC(=O)C1(NS(=O)(=O)c2ccc3c(Cl)cnc(N=C(N)N)c3c2)CCCC1,Ki,[2],23 µM
same,Ki,Plasminogen [3],> 100 µM
same,Ki,[1],0.014 µM
same,inhibition,Plasminogen [12],< 50%
NC(N)=Nc1ncc(Cl)c2ccc(S(=O)(=O)Nc3ccccc3C(=O)O)cc12,Ki,[2],> 100 µM
same,Ki,Plasminogen [3],33 µM
same,Ki,[1],0.086 µM
NC(N)=Nc1ncc(Cl)c2ccc(S(=O)(=O)N3CCCC[C@@H]3C(=O)O)cc12,Ki,[2],> 100 µM
same,Ki,Plasminogen [3],> 100 µM
NC(N)=Nc1nccc2ccc(S(=O)(=O)Nc3ccccc3)cc12,Ki,[2],15 µM
same,Ki,Plasminogen [3],3.2 µM
NC(N)=Nc1ncc(Cl)c2ccc(S(=O)(=O)NC3(C(=O)O)CCOCC3)cc12,Ki,[2],> 100 µM
same,Ki,Plasminogen [3],41 µM
NC(N)=Nc1ncc(Cl)c2ccc(S(=O)(=O)N(CC(=O)O)Cc3ccccc3)cc12,Ki,[2],> 100 µM
same,Ki,Plasminogen [3],> 100 µM
same,Ki,[1],0.035 µM
NC(N)=Nc1ncc(Cl)c2ccc(S(=O)(=O)NCCC(=O)O)cc12,Ki,[2],> 100 µM
same,Ki,Plasminogen [3],> 100 µM
same,Ki,[1],0.058 µM
CC(C)(C)[C@@H](NS(=O)(=O)c1ccc2c(Cl)cnc(N=C(N)N)c2c1)C(=O)O,Ki,[2],> 100 µM
same,Ki,Plasminogen [3],> 100 µM
same,Ki,[1],0.022 µM
NC(N)=Nc1ncc(Cl)c2ccc(S(=O)(=O)N3CCC[C@@H]3CO)cc12,Ki,[1],0.16 µM
NC(N)=Nc1ncc(Cl)c2ccc(S(N)(=O)=O)cc12,Ki,[2],> 100 µM
same,inhibition,[10],< 50%
same,Ki,Plasminogen [3],> 100 µM
NC(N)=Nc1ncc(Cl)c2ccc(S(=O)(=O)N3CCC[C@H]3C(=O)O)cc12,Ki,[2],> 100 µM
same,Ki,Plasminogen [3],> 100 µM
same,Ki,[1],0.111 µM
C[C@H](NS(=O)(=O)c1ccc2c(Cl)cnc(N=C(N)N)c2c1)C(=O)O,Ki,Plasminogen [3],15 µM
same,Ki,[1],0.021 µM
NC(N)=Nc1ncc(Cl)c2ccc(S(=O)(=O)N(CC(=O)O)c3ccccc3)cc12,Ki,[2],> 100 µM
same,Ki,Plasminogen [3],> 100 µM
same,Ki,[1],0.029 µM
CC(C)[C@H](NS(=O)(=O)c1ccc2c(Cl)cnc(N=C(N)N)c2c1)C(=O)O,Ki,[2],> 100 µM
same,Ki,Plasminogen [3],45 µM
same,Ki,[1],0.066 µM
CC(C)[C@@H](NS(=O)(=O)c1ccc2c(Cl)cnc(N=C(N)N)c2c1)C(=O)O,Ki,[2],38 µM
same,Ki,Plasminogen [3],16 µM
same,Ki,[1],0.019 µM
CN1CCN(S(=O)(=O)c2ccc3c(Cl)cnc(N=C(N)N)c3c2)CC1,Ki,[1],0.55 µM
NC(N)=Nc1ncc(Cl)c2ccc(S(=O)(=O)NC3(C(=O)NCCO)CCCC3)cc12,Ki,[2],108 µM
same,Ki,Plasminogen [3],> 100 µM
same,Ki,[1],0.01 µM
CN(CC(=O)O)S(=O)(=O)c1ccc2c(Cl)cnc(N=C(N)N)c2c1,Ki,[2],> 100 µM
same,inhibition,[10],< 50%
same,Ki,Plasminogen [3],> 100 µM
NC(N)=Nc1nccc2c(Cl)cc(-c3cccc(C(=O)O)c3)cc12,inhibition,[13],3%
same,IC50,[14],6.91 µM
same,inhibition,Prothrombin (Bos taurus),2%
same,fraction unbound,Homo sapiens [15],0.002
same,solubility,[4],< 1 µg/mL
same,Ki,Coagulation factor IX [16],1.24 µM
same,pKa,[5],2.35
same,solubility,Homo sapiens [17],60 µM
same,IC50,[18],8.35 µM
same,logD,[8],2.3
same,inhibition,[9],0%
NC(N)=Nc1ncc(Cl)c2ccc(S(=O)(=O)NC3(C(=O)O)CCCCC3)cc12,Ki,[2],> 100 µM
same,Ki,Plasminogen [3],39 µM
same,Ki,[1],0.008 µM
NC(N)=Nc1ncc(Cl)c2ccc(S(=O)(=O)NC3(CO)CCCC3)cc12,Ki,[1],0.067 µM
NC(N)=Nc1ncc(Cl)c2ccc(S(=O)(=O)N3CCOCC3)cc12,Ki,[1],0.33 µM
NC(N)=Nc1nccc2ccc(S(N)(=O)=O)cc12,Ki,[2],24 µM
same,Ki,Plasminogen [3],13 µM
same,Ki,[1],0.28 µM
NC(N)=Nc1ncc(Cl)c2ccc(S(=O)(=O)NCC(=O)O)cc12,Ki,[2],> 30 µM
same,Ki,Plasminogen [3],> 30 µM
same,Ki,[1],0.048 µM
CN1CCC(NS(=O)(=O)c2ccc3c(Cl)cnc(N=C(N)N)c3c2)(C(=O)O)CC1,Ki,Plasminogen [3],71 µM
same,Ki,[1],0.011 µM
C[C@@H](NS(=O)(=O)c1ccc2c(Cl)cnc(N=C(N)N)c2c1)C(=O)O,Ki,[1],0.028 µM
NC(=O)[C@H]1CCCN1S(=O)(=O)c1ccc2c(Cl)cnc(N=C(N)N)c2c1,Ki,[1],0.054 µM
NC(N)=Nc1ncc(Cl)c2ccc(S(=O)(=O)N3CCCC3)cc12,Ki,[2],> 30 µM
same,Ki,Plasminogen [3],> 30 µM
NC(N)=Nc1ncc(Cl)c2ccc(S(=O)(=O)NC3(C(=O)O)CCC3)cc12,Ki,[2],> 100 µM
same,inhibition,[10],< 50%
same,Ki,Plasminogen [3],16 µM

# From ChEMBL document CHEMBL1139871, “Selective urokinase-type plasminogen activator inhibitors. 4. 1-(7-sulfonamidoisoquinolinyl)guanidines” (J Med Chem, 2007)
